Measured values collected from several papers.
Compare with care: the assays were run in different laboratories. In brackets after ≈: the same amount, converted by molar mass.

COc1ccc2c(ccc3oc([N+](=O)[O-])c(C)c32)c1 — MIC90 (Mycolicibacterium smegmatis; microbial growth, resazurin; MC^2155): > 32 µg/mL
CC(C)=CCC/C(C)=C/CNCCNC1C2CC3CC(C2)CC1C3 (centres unmarked) — IC50 (Mycolicibacterium smegmatis; microbial growth; 48 h): 2.4 µM
CCCCCOc1ccc(-c2cc(-c3ccc(C(=O)N[C@H]4C[C@@H](O)[C@@H](O)NC(=O)[C@@H]5[C@@H](O)[C@@H](C)CN5C(=O)[C@H]([C@H](O)CC(N)=O)NC(=O)[C@H]([C@H](O)[C@@H](O)c5ccc(O)c(OS(=O)(=O)O)c5)NC(=O)[C@@H]5C[C@@H](O)CN5C(=O)[C@H]([C@@H](C)O)NC4=O)cc3)no2)cc1 — inhibition (Candida tropicalis; biofilm formation; 16 µg/mL): 28%
CC(C)[C@H](N)C(=O)OCCCCCn1cnc2nc(NCc3ccc(Cl)c(Cl)c3)[nH]c(=O)c21 — MIC (Lacticaseibacillus casei; microbial growth, agar dilution; 48 h): > 32 µg/mL
O=C1C2CC3CC(C2)CC1C3 — IC50 (Mycolicibacterium smegmatis; microbial growth; 48 h): > 500 µM
O=[N+]([O-])c1cc2cc3ccc4oc([N+](=O)[O-])cc4c3cc2o1 — MIC90 (Mycolicibacterium smegmatis; microbial growth, resazurin; MC^2155): 4 µg/mL (≈ 13.4 µM)
Cc1c2ccncc2c(C)c2c1[nH]c1ccccc12 — MBC (Mycolicibacterium smegmatis; microbial killing, resazurin): 87.1 µM (≈ 21.5 µg/mL)
Cn1cnc2nc(NCc3ccc(Cl)c(Cl)c3)[nH]c(=O)c21 — MIC (Lacticaseibacillus casei; microbial growth, agar dilution; 48 h): 32 µg/mL (≈ 98.7 µM)
